Experimental data taken from ChEMBL document CHEMBL3112527, “Quinoline-pyrimidine hybrids: synthesis, antiplasmodial activity, SAR, and mode of action studies” (J Med Chem, 2014).
Converted amounts (≈) assume the structure as drawn. The source made the active and inactive calls. No cut-off for these calls is given here.

Legend:
[1] = Solubility of the compound in octanol at pH 7.4 by HPLC analysis; format: physicochemical
[2] = Cytotoxicity against human HeLa cells assessed as alteration of cell morphology by microscopic analysis; format: cell-based; conditions: read-out: MIC
In short: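 Cells (Vero, HEL, MDCK or HeLa) were exposed to a range of sample concentrations. The value reported is the concentration required to cause a microscopically detectable alteration of normal cell morphology.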

[3] = Selectivity index, ratio of CC50 for cat CRFK cells to IC50 for chloroquine-resistant asexual erythrocytic stage of Plasmodium falciparum Dd2; format: functional
In short: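 Ratio of CRFK CC50 (μM) to Dd2 IC50 […]. CC50 is the 50% cytotoxic concentration in feline kidney CRFK cells, measured as cell viability by colorimetric formazan-based MTS assay. Dd2 IC50 is from the parasite LDH growth-inhibition assay.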

Human respirovirus 3 = experiment: Antiviral activity against parainfluenza virus 3 infected in African green monkey Vero cells assessed as inhibition of virus-induced cytopathicity; format: functional, organism-based
In short: (§1)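 Confluent monolayers (HEL, Vero, HeLa or CrFK, as applicable) were inoculated with 100 CCID50 of virus, with 1 CCID50 being the dose that infects 50% of cultures. Infection ran in the presence of varying compound concentrations. Inhibition of virus-induced cytopathicity was scored against infected cultures left untreated.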

Coxsackievirus B4 [4] = experiment: Antiviral activity against Coxsackievirus B4 infected in African green monkey Vero cells assessed as inhibition of virus-induced cytopathicity; format: functional, organism-based; in short: as §1
Human alphaherpesvirus 3 = experiment: Antiviral activity against Varicella-zoster virus infected in HEL cells assessed as inhibition of virus-induced cytopathicity; format: functional, organism-based
Human alphaherpesvirus 1 [5] = experiment: Antiviral activity against thymidine kinase-negative acyclovir-resistant HSV-1 KOS infected in HEL cells assessed as inhibition of virus-induced cytopathicity; format: functional, organism-based
In short: (§2)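 Confluent monolayers in 96-well plates were inoculated with 100 CCID50 of virus in the presence of varying concentrations of compound. Read-out was inhibition of virus-induced cytopathicity, compared with untreated infected cultures. Cytotoxicity was judged microscopically or by MTT viability staining.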

[6] = test system: Mammalian orthoreovirus 1; experiment: Antiviral activity against Reovirus 1 infected in African green monkey Vero cells assessed as inhibition of virus-induced cytopathicity; format: functional, organism-based; in short: as §1
Feline coronavirus = experiment: Antiviral activity against Feline coronavirus infected in cat CRFK cells assessed as inhibition of virus-induced cytopathicity; format: functional, organism-based; in short: as §1
Vaccinia virus = experiment: Antiviral activity against Vaccinia virus infected in HEL cells assessed as inhibition of virus-induced cytopathicity; format: functional, organism-based; conditions: Orthopoxvirus vaccinia; in short: as §2
[7] = n-octanol-PBS buffer distribution coefficient, log D of the compound at pH 7.4 after 24 hrs by HPLC analysis; format: physicochemical
Plasmodium falciparum [8] = experiment: Antiplasmodial activity against chloroquine-resistant asexual erythrocytic stage of Plasmodium falciparum Dd2 assessed as parasite growth inhibition by lactate dehydrogenase assay; format: functional, organism-based
In short: (§3)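 Parasite lactate dehydrogenase assay (modified Makler method). Samples held as 20 mg/mL stocks in DMSO, diluted on test day. Full dose-response: starting at 10 μg/mL, 2-fold serial dilution in complete medium over 10 concentrations down to 0.02 μg/mL. Chloroquine, artesunate and MMV390048 served as references. IC50 from nonlinear dose-response curve fitting; mean of three independent experiments.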

[9] = Aqueous solubility of the compound in PBS buffer at pH 7.4 after 24 hrs by HPLC analysis; format: physicochemical; conditions: pH 7.4, 24 h
[10] = test system: Vesicular stomatitis virus; experiment: Antiviral activity against Vesicular stomatitis virus infected in human HeLa cells assessed as inhibition of virus-induced cytopathicity; format: functional, organism-based; in short: as §2
Punta Toro virus = experiment: Antiviral activity against Punta Toro virus infected in African green monkey Vero cells assessed as inhibition of virus-induced cytopathicity; format: functional, organism-based; in short: as §1
Human betaherpesvirus 5 [11] = experiment: Antiviral activity against Cytomegalovirus Davis infected in HEL cells assessed as inhibition of virus-induced cytopathicity; format: functional, organism-based
Plasmodium falciparum [12] = experiment: Antiplasmodial activity against chloroquine-sensitive asexual erythrocytic stage of Plasmodium falciparum D10 assessed as parasite growth inhibition by lactate dehydrogenase assay; format: functional, organism-based; in short: as §3
Influenza A virus H3N2 = experiment: Antiviral activity against Influenza A virus H3N2 infected in MDCK cells assessed as inhibition of virus-induced cytopathicity; format: functional, organism-based; in short: as §2
Sindbis virus = experiment: Antiviral activity against Sindbis virus infected in African green monkey Vero cells assessed as inhibition of virus-induced cytopathicity; format: functional, organism-based
Coxsackievirus B4 [13] = experiment: Antiviral activity against Coxsackievirus B4 infected in human HeLa cells assessed as inhibition of virus-induced cytopathicity; format: functional, organism-based; in short: as §1
[14] = test system: Respiratory syncytial virus; experiment: Antiviral activity against Respiratory syncytial virus infected in human HeLa cells assessed as inhibition of virus-induced cytopathicity; format: functional, organism-based; in short: as §1
Influenza A virus = experiment: Antiviral activity against influenza A virus H1N1 infected in MDCK cells assessed as inhibition of virus-induced cytopathicity; format: functional, organism-based; in short: as §2
Human betaherpesvirus 5 [15] = experiment: Antiviral activity against Cytomegalovirus AD169 infected in HEL cells assessed as inhibition of virus-induced cytopathicity; format: functional, organism-based
[16] = test system: Vesicular stomatitis virus; experiment: Antiviral activity against Vesicular stomatitis virus infected in HEL cells assessed as inhibition of virus-induced cytopathicity; format: functional, organism-based; in short: as §2
Human alphaherpesvirus 2 = experiment: Antiviral activity against HSV-2 G infected in HEL cells assessed as inhibition of virus-induced cytopathicity; format: functional, organism-based; conditions: strain G; in short: as §1
Felid alphaherpesvirus 1 = experiment: Antiviral activity against Feline herpesvirus infected in cat CRFK cells assessed as inhibition of virus-induced cytopathicity; format: functional, organism-based; in short: as §1
[17] = Cytotoxicity against cat CRFK cells assessed as cell viability by MTS assay; format: cell-based, Felis catus
In short: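 CRFK cells were exposed to varying sample concentrations. Cell viability was measured with the colorimetric formazan-based MTS assay, and the 50% cytotoxic concentration (CC50) was derived from it.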

Human alphaherpesvirus 1 [18] = experiment: Antiviral activity against HSV-1 KOS infected in HEL cells assessed as inhibition of virus-induced cytopathicity; format: functional, organism-based; in short: as §1

Compound | solubility [1] [µM] | MCC [2] [µM] | Ratio CC50/IC50 [3] | inhibition (Human respirovirus 3) | inhibition (Coxsackievirus B4 [4]) | inhibition (Human alphaherpesvirus 3) | inhibition (Human alphaherpesvirus 1 [5]) | inhibition [6] | inhibition (Feline coronavirus) | inhibition (Vaccinia virus) | logD at 24 h [7] | IC50 (Plasmodium falciparum [8]) [nM] | solubility [9] [µM] | inhibition [10] | inhibition (Punta Toro virus) | inhibition (Human betaherpesvirus 5 [11]) | IC50 (Plasmodium falciparum [12]) [nM] | inhibition (Influenza A virus H3N2) | inhibition (Sindbis virus) | inhibition (Coxsackievirus B4 [13]) | other results
Clc1ccc2c(NCCCCCCCCNc3ccnc(Cl)n3)ccnc2c1 | 2.41 (≈ 1.01 µg/mL) | 4 | 9 | inactive | inactive | inactive | inactive | inactive | inactive | inactive | 1.48 | 883 | 0.08 (≈ 0.0335 µg/mL) | inactive | inactive | inactive | 912 | inactive | inactive | inactive | inhibition [14]: inactive; inhibition (Influenza A virus): inactive; inhibition (Human betaherpesvirus 5 [15]): inactive; inhibition [16]: inactive; inhibition (Human alphaherpesvirus 2): inactive; inhibition (Felid alphaherpesvirus 1): inactive; CC50 [17]: 8000 nM; inhibition (Human alphaherpesvirus 1 [18]): inactive
Clc1ccc2c(NCCCNc3nccc(Cl)n3)ccnc2c1 | 1.81 (≈ 0.63 µg/mL) | > 100 | >209 | inactive | inactive | inactive | inactive | inactive | inactive | inactive | 0.657 | 478 | 0.4 (≈ 0.139 µg/mL) | inactive | inactive | inactive | 244 | inactive | inactive | inactive | inhibition [14]: inactive; inhibition (Influenza A virus): inactive; inhibition (Human betaherpesvirus 5 [15]): inactive; inhibition [16]: inactive; inhibition (Human alphaherpesvirus 2): inactive; inhibition (Felid alphaherpesvirus 1): inactive; CC50 [17]: > 100000 nM; inhibition (Human alphaherpesvirus 1 [18]): inactive
Clc1ccc2c(NCCCNc3ccnc(Cl)n3)ccnc2c1 | 1.01 (≈ 0.352 µg/mL) | > 100 | >483 | inactive | inactive | inactive | inactive | inactive | inactive | inactive | 0.229 | 207 | 0.6 (≈ 0.209 µg/mL) | inactive | inactive | inactive | 270 | inactive | inactive | inactive | inhibition [14]: inactive; inhibition (Influenza A virus): inactive; inhibition (Human betaherpesvirus 5 [15]): inactive; inhibition [16]: inactive; inhibition (Human alphaherpesvirus 2): inactive; inhibition (Felid alphaherpesvirus 1): inactive; CC50 [17]: > 100000 nM; inhibition (Human alphaherpesvirus 1 [18]): inactive
Clc1ccc2c(NCCCNc3ccnc(N4CCCCC4)n3)ccnc2c1 | 2.02 (≈ 0.802 µg/mL) | 20 | 334 | inactive | inactive | inactive | inactive | inactive | inactive | inactive | 0.801 | 166 | 0.32 (≈ 0.127 µg/mL) | inactive | inactive | inactive | 65.5 | inactive | inactive | inactive | inhibition [14]: inactive; inhibition (Influenza A virus): inactive; inhibition (Human betaherpesvirus 5 [15]): inactive; inhibition [16]: inactive; inhibition (Human alphaherpesvirus 2): inactive; inhibition (Felid alphaherpesvirus 1): inactive; CC50 [17]: 55000 nM; inhibition (Human alphaherpesvirus 1 [18]): inactive
Clc1ccc2c(NCCCOc3nccc(Cl)n3)ccnc2c1 | 2.19 (≈ 0.765 µg/mL) | > 100 | >490 | inactive | inactive | inactive | inactive | inactive | inactive | inactive | 1.04 | 204 | 0.2 (≈ 0.0698 µg/mL) | inactive | inactive | inactive | 304 | inactive | inactive | inactive | inhibition [14]: inactive; inhibition (Influenza A virus): inactive; inhibition (Human betaherpesvirus 5 [15]): inactive; inhibition [16]: inactive; inhibition (Human alphaherpesvirus 2): inactive; inhibition (Felid alphaherpesvirus 1): inactive; CC50 [17]: > 100000 nM; inhibition (Human alphaherpesvirus 1 [18]): inactive
